Values after ≈ are worked out from the molar mass of the structure shown.
How the values were obtained:
[1] = Cytotoxicity against human HepG2 cells after 4 days by resazurin assay; format: cell-based
[2] = Kinetic solubility of the compound at pH 7.4 after 4 hrs by UPLC-UV analysis; format: physicochemical; details: buffer, read-out: Kinetic_solubility
HBV genotype D = assay: Antiviral activity against HBV genotype D infected in human HepG2.2.15 cells assessed as inhibition of viral DNA level treated twice for 3 days measured after 6 days by real time PCR; format: functional, organism-based; details: Hepatitis B virus
Hepatitis B virus [3] = assay: Antiviral activity against Hepatitis B virus infected in human HepG2.117 cells assessed as inhibition of viral DNA level after 3 days by real time PCR; format: functional, organism-based; details: HepG2.117, 72 h
[4] = Drug metabolism in human liver microsomes at 1 uM after 15 mins by LC-MS/MS analysis; format: ADME, microsome; details: read-out: Drug metabolism
Method in brief: (§1)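 Compound incubated 15 min with human or mouse liver microsomes; stability expressed as percent turnover (metabolised) at 15 min.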

[5] = Drug metabolism in mouse liver microsomes at 1 uM after 15 mins by LC-MS/MS analysis; format: ADME, microsome; details: read-out: Drug metabolism; method in brief: as §1
Hepatitis B virus [6] = assay: Induction of HBV capsid core protein CP149 aggregation assessed as ratio between area under the curve for observed amount of core dimer and area under the curve for aggregated core protein at 20 uM after 24 hrs by size exclusion chromatographic analysis
Method in brief: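 Recombinant HBV core assembly domain (aa 1–149, Cp149) was incubated with compound at 20 µM for 24 h, with a no-compound control run in parallel. Size exclusion chromatography gave the ratio of Cp149 dimer AUC to aggregated Cp149 AUC.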

Structure (SMILES) | CC50 at 96 h [1] | solubility kinetic at 4 h [2] | EC50 (HBV genotype D) | EC50 (Hepatitis B virus [3]) | metabolised at 0.25 h, 1 µM [4] | metabolised at 0.25 h, 1 µM [5] | Ratio (Hepatitis B virus [6])
O=C(Nc1ccc(F)cc1)c1cc(S(=O)(=O)NC2CCCC2)ccc1F | > 25 µM | 82 µM (≈ 31.2 µg/mL) | 0.36 µM | 0.66 µM | 36% | 77% | 
O=C(Nc1ccc(F)cc1)c1cccc(S(=O)(=O)N2CCCC2)c1 | 96.9 µM | 48 µM (≈ 16.7 µg/mL) | 4.53 µM | 3.03 µM | 44% | 96% | 
O=C(Nc1cccc(S(=O)(=O)NC2CCCCC2)c1)c1ccc(F)cc1 | > 25 µM | 22 µM (≈ 8.28 µg/mL) | 8 µM | > 25 µM | 91% | 100% | 
CC1(NS(=O)(=O)c2cccc(C(=O)Nc3ccc(F)cc3)c2)COC1 | > 100 µM | > 100 µM | 0.96 µM | 0.93 µM | 3% | 29% | 0.5
CC(C)(C)NS(=O)(=O)c1cccc(C(=O)Nc2ccc(F)cc2)c1 | 52.5 µM | 1 µM (≈ 0.35 µg/mL) | 1.24 µM | 2.28 µM | 15% | 31% | 0.9
O=C(Nc1cccc(S(=O)(=O)NC2CCCCC2)c1)c1ccccc1 | > 25 µM | 10 µM (≈ 3.58 µg/mL) | 9.6 µM | > 25 µM | 99% | 100% | 7
CC[C@H](C)NS(=O)(=O)c1cccc(C(=O)Nc2ccc(F)cc2)c1 | 39.6 µM | 92 µM (≈ 32.2 µg/mL) | 0.75 µM | 8.63 µM | 18% | 82% | 
O=C(Nc1ccccc1)c1cc(S(=O)(=O)NC2CCCCC2)ccc1F | > 25 µM | 21 µM (≈ 7.91 µg/mL) | 0.66 µM | 0.6 µM | 63% | 100% | 0.1
CC(=O)N1CCN(S(=O)(=O)c2cccc(C(=O)Nc3ccc(F)cc3)c2)CC1 | > 100 µM | 86 µM (≈ 34.9 µg/mL) | 7.1 µM | 6.3 µM | 19% | 52% | 0.9
O=C(NC1CCCCC1)c1cc(S(=O)(=O)NC2CCCCC2)ccc1F | > 25 µM |  | 28.8 µM | > 25 µM |  |  | 
CN1CCC(NS(=O)(=O)c2cccc(C(=O)Nc3ccc(F)cc3)c2)CC1 | > 100 µM | 94 µM (≈ 36.8 µg/mL) | 5.3 µM | 16 µM | 10% | 13% | 4.2
CN(c1cccc(C(=O)Nc2ccc(F)cc2)c1)S(=O)(=O)C1CCCC1 | 43.2 µM | 53 µM (≈ 20 µg/mL) | 7.5 µM | 16.3 µM | 86% | 99% | 2
O=C(Nc1ccc(F)cc1)c1cccc(S(=O)(=O)NC2CCC2)c1 | 57.7 µM | 84 µM (≈ 29.3 µg/mL) | 0.83 µM | 0.9 µM | 51% | 99% | 
O=C(Nc1ccc(F)cc1)c1cccc(NS(=O)(=O)C2CCCCC2)c1 | 33.6 µM | 86 µM (≈ 32.4 µg/mL) | 1.1 µM | 2.2 µM | 46% | 91% | 0.3
O=C(Nc1cccc(F)c1)c1cccc(S(=O)(=O)NC2CCCC2)c1 | > 25 µM | 57 µM (≈ 20.7 µg/mL) | 0.27 µM | 0.43 µM | 88% | 100% | 
O=C(Nc1ccc(F)cc1)c1cccc(S(=O)(=O)NC2CCCC2)c1 | 32.7 µM | 83 µM (≈ 30.1 µg/mL) | 0.47 µM | 0.6 µM | 50% | 91% | 
CN(C1CCCC1)S(=O)(=O)c1cccc(C(=O)Nc2ccc(F)cc2)c1 | 23.8 µM | 19 µM (≈ 7.15 µg/mL) | 2.6 µM | 11.1 µM | 98% | 100% | 
Cc1ccc(NC(=O)c2cccc(S(=O)(=O)NC3CCCC3)c2)cc1F | > 25 µM | 12 µM (≈ 4.52 µg/mL) | 1.99 µM | 15.3 µM | 67% | 99% | 
CN(C)S(=O)(=O)c1cccc(C(=O)Nc2ccc(F)cc2)c1 | > 100 µM | 43 µM (≈ 13.9 µg/mL) | 5.02 µM | 2.99 µM | 50% | 89% | 1.4
O=C(Nc1ccc(F)cc1)c1cccc(NS(=O)(=O)C2CCCC2)c1 | > 50 µM | 92 µM (≈ 33.3 µg/mL) | 1.2 µM | 1.2 µM | 4% | 93% | 
CC[C@@H](C)NS(=O)(=O)c1cccc(C(=O)Nc2ccc(F)cc2)c1 | 46 µM | 59 µM (≈ 20.7 µg/mL) | 0.34 µM | 0.89 µM | 21% | 88% | 
CC(C)NS(=O)(=O)c1cccc(C(=O)Nc2ccc(F)cc2)c1 | 57.5 µM | > 100 µM | 0.74 µM | 0.96 µM | 16% | 61% | 
O=C(Nc1ccc(F)cc1)c1cccc(S(=O)(=O)NC2CCCCC2)c1 | > 25 µM | 43 µM (≈ 16.2 µg/mL) |  | 0.58 µM | 69% | 93% | 0.2
O=C(Nc1ccc(F)cc1)c1cccc(S(=O)(=O)N[C@H]2CCOC2)c1 | > 100 µM | > 100 µM | 0.54 µM | 1.36 µM | 32% | 29% | 
CCC(CC)NS(=O)(=O)c1cccc(C(=O)Nc2ccc(F)cc2)c1 | 40.3 µM | 15 µM (≈ 5.47 µg/mL) | 0.75 µM | 3.63 µM | 53% | 99% | 
O=C(NCc1ccccc1)c1cc(S(=O)(=O)NC2CCCCC2)ccc1F | 93.9 µM | 29 µM (≈ 11.3 µg/mL) | > 100 µM |  | 74% |  | 8.4
O=C(Nc1ccc(F)cc1)c1cccc(S(=O)(=O)N[C@@H]2CCOC2)c1 | > 100 µM | > 100 µM | 1.18 µM | 2.03 µM | 21% | 24% | 
O=C(Nc1ccc(F)cc1)c1cccc(S(=O)(=O)NC2CCOCC2)c1 | > 100 µM | > 100 µM | 0.93 µM | 1.67 µM | 14% | 48% | 

From ChEMBL document CHEMBL4138314, “Synthesis and Evaluation of N-Phenyl-3-sulfamoyl-benzamide Derivatives as Capsid Assembly Modulators Inhibiting Hepatitis B Virus (HBV)” (J Med Chem, 2018)
